Data reported in ChEMBL document CHEMBL1152862, “Tetrahydrobenzo- and benzofurobenzopyrones as a new class of potential photoreagents toward DNA” (2009).
Active and inactive are the calls of the source. No cut-off for these calls is given here.

Tests used:
Bacillus subtilis [1] = test: Phototoxicity against Bacillus subtilis after 3 hrs irradiated with UV light by disk diffusion method; assay type: functional
In short: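 B. subtilis broth culture on nutrient agar (0.3% beef extract, 0.5% peptone, 0.1% K2HPO4, 1.5% agar). Plates held in the dark at 37 °C for 3 h so compounds diffuse through the agar. Uncovered dishes then exposed to 365 nm UV for 20 min and reincubated in the dark at 37 °C overnight. Photosensitizing activity read as inhibition zones.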

Bacillus subtilis [2] = test: Antimicrobial activity against Bacillus subtilis incubated in dark for 3 hrs by disk diffusion method; assay type: functional
In short: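 Nutrient agar (0.3% beef extract, 0.5% peptone, 0.1% dipotassium hydrogen phosphate, 1.5% agar) seeded with B. subtilis broth culture. Duplicate control plate kept unirradiated at 37 °C overnight in the incubator. Read-out is the size of the inhibition zones.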

Nucleic Acid = test: Binding affinity to DNA; assay type: nucleic-acid assay

Row | Activity (Nucleic Acid) | Structure (SMILES) | inhibition zone (IZ) (Bacillus subtilis [1]) | inhibition zone (IZ) (Bacillus subtilis [2])
1 | Active | Cc1cc(=O)oc2ccc3oc4ccccc4c3c12 | 14 mm | 11 mm
2 | – | O=c1cc(-c2ccccc2)c2cc3c4c(oc3cc2o1)CCCC4 | 7 mm | 9 mm
3 | Active | O=c1cc(-c2ccccc2)c2ccc3oc4ccccc4c3c2o1 | 14 mm | 13 mm
4 | Active | O=c1cc(-c2ccccc2)c2cc3c(cc2o1)oc1ccccc13 | 13 mm | 10 mm
5 | – | COc1c2occc2cc2ccc(=O)oc12 [METHOXSALEN] | 12 mm | –
6 | Active | Cc1cc(=O)oc2cc3c(cc12)oc1ccccc13 | 16 mm | 12 mm
7 | – | O=c1cc(-c2ccccc2)c2ccc3oc4c(c3c2o1)CCCC4 | 5 mm | –
